Assay outcomes as filed in PubChem BioAssay.
Most compounds without a hit are left out; they make up all but 5.1% or so of the library.
STAT3 inh-1: IL-6 driven STAT3 reporter inhibitors, primary screen, U3A cells, luciferase, luminescence, MLSCN library. AID 862, 2007. inhibition, % at 5.5 µM. IL-6 STAT3-luciferase reporter; host cell line lacks STAT1. actives 0.89% (n = 190,000);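 active means inhibition above the mean inhibition across all screened compounds plus 3 SD, cut at about 44% in these data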;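 further: 0% = DMSO only wells and 100% = 100 µM nifuroxazide control wells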
STAT1 activator: STAT1 signaling activators, primary screen, cell-based, HTS, luciferase reporter | AID 932, 2007 | activation (% of control), % at 5.5 µM | NIH 3T3 STAT1-luciferase reporter, IFN-gamma, luminescence; 100% = IFN-gamma alone, no compound | actives 2.6% (n = 200,000);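 active means activation above the screen-wide mean activation plus 3 SD, cut at about 130% in these data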;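 further: raw ratio to IFN-gamma control signal so 100% means no change and 0% no light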
NF-kB expr up: activators of NF-kB expression in neurons, primary screen, cell-based, HTS | human neuronal cells, NF-kB reporter expression; active compounds read high | fold change at 12.5 µM | actives 1.6% (n = 190,000); in the data active means fold change above about 3.3
APP 5'UTR act: activators of APP 5'UTR luciferase reporter, primary screen, SH-SY5Y cells; actives 1% (n = 190,000); SH-SY5Y APP 5'UTR luciferase reporter, luminescence; zero percent = DMSO vehicle wells; activation, % at 2 µM; AID 1276, 2008;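 active means activation above a set limit, based on mean plus 3 SD of controls, cut at about 140% in these data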
STAT1 inh: STAT1 signaling inhibitors, primary screen, cell-based, HTS, luciferase reporter; NIH 3T3 STAT1-luciferase reporter, IFN-gamma, luminescence; inhibition, % at 5.5 µM; actives 0.35% (n = 200,000); AID 920, 2007;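 active means inhibition above a set limit, the mean inhibition across all tested compounds plus 3 SD, cut at about 34% in these data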;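 further: 0% = IFN-gamma with DMSO and 100% = IFN-gamma with 300 µM nifuroxazide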
STAT3 activator: IL-6 driven STAT3 reporter potentiators, primary screen, U3A cells, luciferase, luminescence, MLSCN library; IL-6 STAT3-luciferase reporter; 100% = signal with IL-6 EC80 alone; actives 0.91% (n = 190,000); activation (% of control), % at 5.6 µM;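 active means activation above the screen-wide mean of compound activation plus 3 SD, cut at about 130% in these data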;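 further: 0% = background luminescence of wells with medium and substrate only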
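Material: STAT3-luciferase reporter U3A cells; Probe or stimulus: IL-6 (33 ng/mL); Incubation: compound pre-incubation 1 h before IL-6, then 6 h stimulation at 37 °C; Technique: luminescence from STAT3-driven luciferase reporter; Evaluation: % activation versus median of IL-6-stimulated wells; Controls: IL-6-only high control.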
STAT3 inh-2: STAT3 reporter inhibitors, retest of hits, confirmation, U3A cells, luciferase, luminescence. AID 1265, 2008. inhibition, % at 5.7 µM. actives 45% (n = 1,200). shares compounds with STAT3 inh-1. IL-6 STAT3 luciferase reporter; cell line lacks STAT1;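 active means inhibition above the hit cutoff computed for the primary STAT3 screen, cut at about 44% in these data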;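 further: 0% = IL-6 plus DMSO and 100% = IL-6 plus nifuroxazide control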
NFkB inh 2: NF-kB reporter inhibitors in human cells, confirmation, counter-screen for STAT3 inhibitor project, cell-based, HEK293T, luciferase, TNF-alpha stimulus; inhibition, % at 5.7 µM; TNF-alpha induced; AID 1308, 2008; shares compounds with STAT3 inh-1; actives 36% (n = 1,200);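 active means inhibition above the mean of solvent-only control wells plus 3 SD, cutoff set per campaign, cut at about 13% in these data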;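 further: 0% = TNF-alpha with DMSO and 100% = TNF-alpha with MG high control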
STAT1 inh 2: STAT1 reporter inhibitors, IFN-gamma induced, confirmation, counter-screen for STAT3 inhibitor project, cell-based, NIH 3T3, luciferase luminescence | inhibition, % at 5.7 µM | NIH 3T3 STAT1-luciferase reporter | shares compounds with STAT3 inh-1 | AID 1317, 2008 | actives 27% (n = 1,200);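 active means inhibition above the mean plus 3 SD of solvent-only control wells, limit set per screening run, cut at about 16% in these data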;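 further: 0% = DMSO with IFN-gamma and 100% = nifuroxazide control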
Active calls of the source: *; nt = no result shown.

SMILES	STAT3 inh-1	STAT1 activator	NF-kB expr up	APP 5'UTR act	STAT1 inh	STAT3 activator	STAT3 inh-2	NFkB inh 2	STAT1 inh 2
Cc1nc2ccccc2cc1OCc1ccc(Cl)cc1	71*	89	1.2	nt	12	46	80*	13*	4
Cc1ccc2nc(-c3ccc(NC(=O)COC(=O)c4ccco4)cc3)sc2c1	50*	141*	4.3*	148*	-45	56	28	-20	-64
O=S(=O)(c1ccc(N2CCCC2)cc1)C(F)(F)F	44*	96	1.3	3	7	66	10	-8	-9
CC1CC(C)CN(c2ccc([N+](=O)[O-])cc2-c2nn[nH]n2)C1 (stereo not given)	-8	97	1.2	11	4	109	nt	nt	nt
O=C(CC(c1ccccc1)c1ccccc1)Nc1ccc(Cl)cn1	-4	94	1.2	14	6	106	nt	nt	nt
CN(C)S(=O)(=O)N1CCN(C(=O)c2cccs2)CC1	4	104	1.7	6	-4	97	nt	nt	nt
Cn1ncc([N+](=O)[O-])c1C(=O)N/N=C/c1ccc(F)cc1	9	103	1	1	-3	95	nt	nt	nt
Cc1ccc(-n2c(-c3ccccc3)c[n+]3c2CCC3)cc1	62*	76	0.69	1	26	51	50*	2	23*
Cn1c(=O)c2c(ncn2CC(O)CNc2cccc(Cl)c2)n(C)c1=O (stereo not given)	31	81	1.5	15	19	75	nt	nt	nt
CC(=O)N=c1n(C)c2ccccc2n1CCOc1ccccc1	14	106	1.5	-14	-7	92	nt	nt	nt
Cc1ccc(-c2csc(NC(=O)C3CCN(S(=O)(=O)c4cccs4)CC3)n2)cc1	79*	90	1.2	-19	13	36	84*	33*	17*
Cc1cc(-c2ccccc2)n2ncc(-c3ccccc3)c2n1	50*	143*	1.4	166*	-49	60	0	-15	-134
c1csc(CNc2ccc3c(c2)OCCO3)c1	86*	86	1.2	0	16	28	-93	-7	-80
Cc1ccc(CSCc2nc3ccccc3[nH]2)cc1	11	102	1.4	16	-4	98	nt	nt	nt
COc1ccc2cc(-c3cc(C(=O)OCC(=O)Nc4c(C)n(C)n(-c5ccccc5)c4=O)c4ccccc4n3)ccc2c1	47*	112	3.4*	81	-10	61	56*	10	-15
CC(C)Oc1ccc(C(=O)Nc2nnc(SCC(=O)N3CCOCC3)s2)cc1	70*	81	1.1	88	21	40	74*	57*	50*
O=C(CSc1ccccc1)Nc1ccncc1	10	91	0.99	8	2	94	nt	nt	nt
Cc1ccc(S(=O)(=O)CCC(=O)OCC(=O)NCc2ccc(Cl)cc2)cc1	3	97	1.1	21	4	101	nt	nt	nt
Cc1cc(Cl)ccc1NC(=S)NCCC(c1ccccc1)c1ccccc1	3	103	1.1	6	0	106	nt	nt	nt
